The target in data set [1] is T1, Poly [ADP-ribose] polymerase 1 (Homo sapiens, UniProt P09874). Briefly: Inhibition of PARP1 by scintillation counting.
For data set [2], the target named is T1, Poly [ADP-ribose] polymerase 1. Briefly: Inhibition of PARP1 in human C41 cells after 30 mins by cell-based assay.
Data set [3] is described as follows: Clearance in CD1 mouse at 3.0 mg/kg, iv. The arrangement: dose 3 mg/kg, route intravenous. It counts as ADME, organism-based. As to conditions: in vivo. The procedure, abridged:
(§1)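 Male CD-1 mice (26-30 g) were dosed iv via the tail vein or po by gavage. Blood was taken by cardiac puncture after CO₂ asphyxiation at set times. Plasma proteins were precipitated with acidified methanol. Samples were quantified by LC-ESI-MS against external standards from spiked control plasma.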

Data set [4] can be described thus: Volume of distribution in CD1 mouse at 3.0 mg/kg, iv. Also on record: dose 3 mg/kg, route intravenous. It counts as ADME, organism-based. As to conditions: in vivo. The procedure, abridged: as §1
Data set [5] can be described thus: Half life in CD1 mouse at 3.0 mg/kg, iv. The data set is classed as ADME, organism-based. The arrangement: dose 3 mg/kg, route intravenous. The settings on record: in vivo. The procedure, abridged: as §1
The nature of data set [6]: AUC in CD1 mouse at 3.0 mg/kg, iv. The data set is classed as ADME, organism-based. Also on record: dose 3 mg/kg, route intravenous. As to conditions: plasma. The procedure, abridged: as §1
Data set [7] in a line: Oral bioavailability in CD1 mouse at 10 mg/kg. It counts as ADME, organism-based. As to conditions: in vivo. The procedure, abridged:
as §1

Data set [8] is described as follows: Cmax in CD1 mouse at 10 mg/kg, po. The data set is classed as ADME, organism-based. Also on record: dose 10 mg/kg, route oral. As to conditions: in vivo. The procedure, abridged:
as §1

Data set [9] is described as follows: AUC in CD1 mouse at 10 mg/kg, po. The data set is classed as ADME, organism-based. As to conditions: plasma. Also on record: dose 10 mg/kg, route oral. The procedure, abridged:
as §1

Data set [10] relates to B16-F10. Briefly: Antitumor activity against mouse B16F10 cells implanted in C57BL/6 mouse at 60 mg/kg, po BID for 5 days measured on day 12 in presence of DNA alkylating agent temozolomide. It counts as functional. As to conditions: read-out: TGI. The procedure, abridged: (§2)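 B16F10 syngeneic model: cells in Matrigel (1:1) were injected sc into the flank at 6 × 10⁴ cells per mouse. Recipients were female C57BL/6 mice, 6-8 weeks old, 18-20 g. Temozolomide was given po q.d. at 50 mg/kg/day for 5 consecutive days. Over the same period the PARP inhibitor was given po b.i.d. Read-out was relative tumor growth inhibition on the stated day.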

For data set [11], the system named is B16-F10. Briefly: Antitumor activity against mouse B16F10 cells implanted in C57BL/6 mouse at 60 mg/kg, po BID for 5 days measured on day 19 in presence of DNA alkylating agent temozolomide. It counts as functional. The settings on record: read-out: TGI. The procedure, abridged: as §2
Data set [12] has as its system B16-F10. Briefly: Antitumor activity against mouse B16F10 cells implanted in C57BL/6 mouse at 30 mg/kg, po BID for 5 days measured on day 12 in presence of DNA alkylating agent temozolomide. The data set is classed as functional. The settings on record: read-out: TGI. The procedure, abridged:
as §2

Data set [13] has as its system B16-F10. Briefly: Antitumor activity against mouse B16F10 cells implanted in C57BL/6 mouse at 30 mg/kg, po BID for 5 days measured on day 19 in presence of DNA alkylating agent temozolomide. It counts as functional. The settings on record: read-out: TGI. The procedure, abridged: as §2
The test system of data set [14] is B16-F10. Briefly: Antitumor activity against mouse B16F10 cells implanted in C57BL/6 mouse at 10 mg/kg, po BID for 5 days measured on day 12 in presence of DNA alkylating agent temozolomide. The data set is classed as functional. As to conditions: read-out: TGI. The procedure, abridged:
as §2

The test system of data set [15] is B16-F10. Briefly: Antitumor activity against mouse B16F10 cells implanted in C57BL/6 mouse at 10 mg/kg, po BID for 5 days measured on day 19 in presence of DNA alkylating agent temozolomide. It counts as functional. The settings on record: read-out: TGI. The procedure, abridged: as §2
The test system of data set [16] is B16-F10. Briefly: Antitumor activity against mouse B16F10 cells implanted in C57BL/6 mouse at 30 mg/kg, po BID for 5 days measured on day 16 in presence of DNA alkylating agent temozolomide. It counts as functional. The settings on record: B16-F10, read-out: TGI. The procedure, abridged: as §2
Data set [17] relates to B16-F10. Briefly: Antitumor activity against mouse B16F10 cells implanted in C57BL/6 mouse at 10 mg/kg, po BID for 5 days measured on day 16 in presence of DNA alkylating agent temozolomide. The data set is classed as functional. The settings on record: B16-F10, read-out: TGI. The procedure, abridged:
as §2

The test system of data set [18] is B16-F10. Briefly: Antitumor activity against mouse B16F10 cells implanted in C57BL/6 mouse at 3 mg/kg, po BID for 5 days measured on day 16 in presence of DNA alkylating agent temozolomide. It counts as functional. As to conditions: read-out: TGI.
The subject of data set [19] is B16-F10. Briefly: Antitumor activity against mouse B16F10 cells implanted in C57BL/6 mouse at 3 mg/kg, po BID for 5 days measured on day 19 in presence of DNA alkylating agent temozolomide. The settings on record: read-out: TGI. The data set is classed as functional.
The subject of data set [20] is B16-F10. Briefly: Antitumor activity against mouse B16F10 cells implanted in C57BL/6 mouse at 50 mg/kg, po QD for 5 days measured on day 12. The data set is classed as functional. As to conditions: read-out: TGI.
The test system of data set [21] is B16-F10. Briefly: Antitumor activity against mouse B16F10 cells implanted in C57BL/6 mouse at 50 mg/kg, po QD for 5 days measured on day 16. As to conditions: read-out: TGI. It counts as functional.

pEC50, pKi: −log10 of the molar value.

Broadly, the pKi is the negative decadic logarithm of the Ki, by convention in mol/L. The pEC50 is the EC50 on a negative log10 scale, so that one unit is a factor of ten. High values mean a low EC50, low ones a high EC50. One may read the clearance as the volume of plasma or blood freed of the substance per unit of time. A word on the Vd: it is a proportionality between amount in the body and measured concentration, not a real space. A higher Vd goes with extensive tissue distribution. One may read the half-life as how long it takes for the measured level to halve. Higher therefore signals slow decline. The AUC is the area under the concentration-time curve, a measure of exposure. A lower AUC goes with less exposure. In general, Cmax refers to the highest concentration seen after dosing.

T1 sequence (P09874 whole entry): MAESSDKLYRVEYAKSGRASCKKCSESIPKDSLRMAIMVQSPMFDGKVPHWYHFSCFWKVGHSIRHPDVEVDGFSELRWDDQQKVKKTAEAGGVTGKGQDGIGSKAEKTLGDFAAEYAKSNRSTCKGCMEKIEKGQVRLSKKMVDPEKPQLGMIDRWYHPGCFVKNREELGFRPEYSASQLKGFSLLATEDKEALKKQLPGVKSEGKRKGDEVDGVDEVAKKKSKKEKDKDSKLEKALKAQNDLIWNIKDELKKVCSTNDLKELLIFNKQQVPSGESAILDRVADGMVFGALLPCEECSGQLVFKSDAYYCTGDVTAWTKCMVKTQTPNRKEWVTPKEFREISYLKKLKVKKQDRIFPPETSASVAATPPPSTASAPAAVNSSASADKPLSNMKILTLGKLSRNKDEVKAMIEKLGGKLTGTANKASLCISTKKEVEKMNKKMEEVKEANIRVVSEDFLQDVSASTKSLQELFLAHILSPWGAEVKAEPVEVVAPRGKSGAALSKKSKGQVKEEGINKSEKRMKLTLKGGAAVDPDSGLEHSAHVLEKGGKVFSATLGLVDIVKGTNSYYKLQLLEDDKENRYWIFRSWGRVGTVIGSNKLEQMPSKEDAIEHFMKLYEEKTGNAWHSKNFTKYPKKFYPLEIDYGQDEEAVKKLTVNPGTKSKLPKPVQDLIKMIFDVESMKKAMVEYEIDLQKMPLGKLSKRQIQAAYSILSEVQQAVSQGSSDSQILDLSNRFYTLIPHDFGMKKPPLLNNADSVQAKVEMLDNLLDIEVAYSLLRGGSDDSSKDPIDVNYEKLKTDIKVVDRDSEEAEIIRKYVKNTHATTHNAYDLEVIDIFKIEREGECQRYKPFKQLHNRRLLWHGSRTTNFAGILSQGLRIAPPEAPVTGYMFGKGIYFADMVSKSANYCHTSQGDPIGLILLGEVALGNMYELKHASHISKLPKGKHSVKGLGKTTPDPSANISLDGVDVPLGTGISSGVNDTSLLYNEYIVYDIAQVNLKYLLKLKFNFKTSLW

With `NC(=O)c1cccc2[nH]c(-c3ccc(-c4ncc[nH]4)cc3)nc12`, the pKi in data set [1] was 8.66. In [2], the pEC50 is 8.66. The same molecule gave a clearance in data set [3] of 533 mL/min/kg. In data set [4], this molecule registered a Vd of 26 L/kg. For the same molecule, the half-life in data set [5] was 33.6 min. This molecule gave an AUC in data set [6] of 0.31 µM·h. Also, the bioavailability in [7] turned out to be 0%.
In data set [1], `NC(=O)c1cccc2[nH]c(-c3ccc(-c4cnco4)cc3)nc12` gave a pKi of 9.12. In data set [2], the pEC50 is 9.00. Also, in [3], the clearance was 300 mL/min/kg. Also, the Vd in [4] is 26 L/kg. Also, the half-life in data set [5] is 58.2 min. For the same molecule, the results for the AUC in data set [6] and in data set [9] were 0.54 µM·h and 0.11 µM·h, respectively. In data set [8], this molecule returned a Cmax of 70 nM. In data set [7], the bioavailability was 6%.
As for `NC(=O)c1cccc2[nH]c(-c3ccc(-c4nnn[nH]4)cc3)nc12`, in data set [1], the pKi is 7.70.
Consider `NC(=O)c1cccc2[nH]c(-c3ccc(-c4ccno4)cc3)nc12`, for which the pKi in data set [1] was 8.00. Besides, the pEC50 in [2] was less than 6.00.
`NC(=O)c1cccc2[nH]c(-c3ccc(-c4nnco4)cc3)nc12` showed a pKi in data set [1] of 9.00. In [2], the negative logarithm of the EC50 (pEC50) is 8.43. In addition, in [3], the clearance was 55 mL/min/kg. For the same molecule, the Vd in data set [4] was 1.7 L/kg. The same molecule showed a half-life in data set [5] of 21.6 min. The exposure (AUC) is 3 µM·h in [6] and 4 µM·h in data set [9]. Also, the Cmax in data set [8] is 2700 nM. Besides, the bioavailability in data set [7] worked out at 41%. Further, the inhibition in vivo at 60 mg/kg stood at 67% in data set [10] and 81% in data set [11]. The inhibition in vivo at 30 mg/kg in data set [12] stood at 59%; in data set [13], 72%. Moreover, the inhibition in vivo at 10 mg/kg in data set [14] turned out to be 57%; in data set [15] it was 53%.
On to `NC(=O)c1cccc2[nH]c(-c3ccc(-c4cn5ccc(C(F)(F)F)cc5n4)cc3)nc12`, for which, in data set [1], the pKi was 8.17. This molecule showed a pEC50 in data set [2] of 7.70.
Taken in the same sequence, the figures for `NC(=O)c1cccc2[nH]c(-c3ccc(-c4nc(=S)o[nH]4)cc3)nc12` were 8.42 and 6.48.
Take `NC(=O)c1cccc2[nH]c(-c3ccc(-c4cccnc4)cc3)nc12`: the clearance in data set [3] was 147 mL/min/kg. In addition, the Vd in [4] was found to be 7.3 L/kg. In addition, in data set [5], the half-life was 34.8 min. Further, the AUC in data set [6] was 1.1 µM·h; in [9], 2.7 µM·h. Moreover, the peak concentration (Cmax) in [8] worked out at 2200 nM. Also, the bioavailability in data set [7] is 73%.
For the molecule `NC(=O)c1cccc2[nH]c(-c3ccc(-c4csc(N)n4)cc3)nc12`, in [1], the pKi is 8.66. In addition, the pEC50 in [2] was 7.59.
For `NC(=O)c1cccc2[nH]c(-c3ccc(-c4cscn4)cc3)nc12`, in that order: 8.77 and 8.43.
`NC(=O)c1cccc2[nH]c(-c3ccc(-c4cnc[nH]4)cc3)nc12` had a pKi in data set [1] of 8.92. Also, in data set [2], the negative logarithm of the EC50 (pEC50) was 8.43.
`NC(=O)c1cccc2[nH]c(-c3ccc(-c4ccccn4)cc3)nc12` showed a clearance in data set [3] of 123 mL/min/kg. The Vd in [4] turned out to be 6.6 L/kg. The molecule further gave a half-life in data set [5] of 37.2 min. For the same molecule, the AUC came to 1.3 µM·h in [6] and 6.1 µM·h in [9]. In addition, the concentration in data set [8] peaked (Cmax) at 1800 nM. The bioavailability in [7] stood at 141%. Besides, the results for the inhibition in vivo at 30 mg/kg in [13] and in data set [16] were 70% and 72%, respectively. For the same molecule, the inhibition in vivo at 10 mg/kg in data set [15] turned out to be 32%; in [17], 83%. For the same molecule, the inhibition in vivo at 3 mg/kg in data set [18] amounted to 66%; in data set [19], 23%.
The molecule `NC(=O)c1cccc2[nH]c(-c3ccc(-c4n[nH]c(=O)o4)cc3)nc12` gave a negative logarithm of the Ki (pKi) in [1] of 8.80. The molecule also showed a pEC50 in data set [2] of 7.19.
The molecule `NC(=O)c1cccc2[nH]c(-c3ccc(-c4ccncc4)cc3)nc12` gave a clearance in data set [3] of 167 mL/min/kg. For the same molecule, in data set [4], the Vd was determined as 5.9 L/kg. In [5], the half-life is 24 min. The AUC was determined as 0.94 µM·h in [6] and 1.4 µM·h in data set [9]. Also, the concentration in data set [8] peaked (Cmax) at 760 nM. In addition, the bioavailability in data set [7] was 44%.
Molecule `NC(=O)c1cccc2[nH]c(-c3ccc(-c4ccccc4)cc3)nc12` gave a negative-log Ki (pKi) in [1] of 8.70. Also, the negative-log EC50 (pEC50) in data set [2] was 7.15.
For `NC(=O)c1cccc2[nH]c(-c3ccc(-c4cn5ccccc5n4)cc3)nc12`, in that order: 8.54 and 7.70.
`NC(=O)c1cccc2[nH]c(-c3ccc(-c4nc(=O)o[nH]4)cc3)nc12` showed a pKi in data set [1] of 7.80.
The molecule `Cn1ccc(-c2ccc(-c3nc4c(C(N)=O)cccc4[nH]3)cc2)n1` showed a pKi in data set [1] of 8.35. For the same molecule, in data set [2], the negative-log EC50 (pEC50) is 7.70.
For `Cc1noc(-c2ccc(-c3nc4c(C(N)=O)cccc4[nH]3)cc2)n1`, in that order: 8.40 and 8.04.
For `NC(=O)c1cccc2[nH]c(-c3ccc(-c4nsc(=O)[nH]4)cc3)nc12`, in that order: 8.28 and 6.34.
On to `Cc1nc(-c2ccc(-c3nc4c(C(N)=O)cccc4[nH]3)cc2)co1`, for which the pKi in [1] was 8.62. Moreover, in data set [2], the pEC50 is 7.74.
Regarding `Cn1nnc2c(C(N)=O)ncn2c1=O` [TEMOZOLOMIDE], the inhibition in vivo at 50 mg/kg was determined as 43% in [20] and 56% in [21].

The values above are taken from ChEMBL document CHEMBL1154691, “Synthesis and evaluation of a new generation of orally efficacious benzimidazole-based poly(ADP-ribose) polymerase-1 (PARP-1) inhibitors as anticancer agents” (J Med Chem, 2009).
